Values after ≈ are worked out from the molar mass of the structure shown.
System: Mycobacterium tuberculosis
Test: Antitubercular activity against drug sensitive Mycobacterium tuberculosis H37Rv ATCC 27294 by microplate Alamar blue assay
Assay type: functional
Method in brief: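 Modified microplate Alamar Blue assay. H37Rv ATCC 27294 is susceptible to streptomycin, isoniazid, rifampin, ethambutol and pyrazinamide. Clinical isolate CIBIN/UMF15:99 is resistant to the same five drugs. Test stocks were 2 mg/mL in 20% DMSO in Middlebrook 7H9 broth, filter-sterilized. Final concentrations ran from 100 to 0.78 µg/mL. Read-out was MIC, at least in triplicate.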

Q: Which MIC does the source give for CC[C@@H](CO)NCCN[C@@H](CC)CO [ETHAMBUTOL] here?
A: 2 mg/L (≈ 9.79 µM)

Q: Which MIC does the source give for NNC(=O)c1ccncc1 [ISONIAZID] here?
A: 0.06 mg/L (≈ 0.438 µM)

Q: CC(C)=CCC[C@H](C)[C@@H]1CC[C@@H](C)c2c(O)cc(C)cc21 [LEUBETHANOL] was tested. Which MIC did it give?
A: 12.5 mg/L (≈ 43.6 µM)

Q: How did the MIC turn out when CO[C@H]1/C=C/O[C@@]2(C)Oc3c(C)c(O)c4c(O)c(c(/C=N/N5CCN(C)CC5)c(O)c4c3C2=O)NC(=O)/C(C)=C\C=C\[C@H](C)[C@H](O)[C@@H](C)[C@@H](O)[C@@H](C)[C@H](OC(C)=O)[C@@H]1C [RIFAMPIN] was run?
A: 0.06 mg/L (≈ 0.0729 µM)

Q: For CN[C@@H]1[C@H](O[C@H]2[C@H](O[C@H]3[C@H](O)[C@@H](O)[C@H](N=C(N)N)[C@@H](O)[C@@H]3N=C(N)N)O[C@@H](C)[C@]2(O)C=O)O[C@@H](CO)[C@H](O)[C@H]1O [STREPTOMYCIN], which MIC is on record?
A: 0.5 mg/L (≈ 0.86 µM)
